The results in this text go back to ChEMBL document CHEMBL5104210, “Discovery of antipsychotic loxapine derivatives against intracellular multidrug-resistant bacteria” (RSC Med Chem, 2022).

The CC50 is the concentration that lowers cell viability or growth by half. Broadly, the EC50 is the concentration at which the effect is half-maximal.

The structures appear in SMILES notation.

A short description of series [1]: Cytotoxicity against mouse RAW264.7 cells assessed as reduction in number of cells by DAPI staining based high-content image analysis. The class given is toxicity, cell-based. Summed up:
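RAW264.7 seeded 20 h, infected 1 h with RFP-expressing S. Typhimurium (MOI 50), 100 mg/L gentamicin 1 h, then compound with 20 mg/L gentamicin 24 h. Cells stained with CellTracker Green, fixed in 3.7% formaldehyde, DAPI 0.2 mg/L. Whole-well high-content imaging at 10×; viable cells counted as DAPI-stained nuclei; CC50 calculated.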

A further series has as its system Salmonella typhimurium. The series is described as follows: Antibacterial activity against intracellular multidrug-resistant Salmonella typhimurium ATCC14028 infected in mouse RAW264.7 cells assessed as reduction in intracellular bacterial survival level by RFP staining based high-content image analysis. The class given is functional, organism-based, Salmonella enterica subsp. enterica serovar Typhimurium. The conditions noted are these: Salmonella enterica, ATCC14028, RAW264.7. Summed up:
(§1)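 RAW264.7 cells were seeded for 20 h, then infected for 1 h at MOI 50 with RFP-expressing bacteria (2 h subculture, OD600 0.6 ≈ 1×10^8 CFU/mL). Gentamicin 100 mg/L was given for 1 h, then compound plus 20 mg/L gentamicin for 24 h. Cells were stained with CellTracker Green, fixed, and stained with DAPI. Whole-well high-content imaging gave intracellular RFP intensity for EC50 and DAPI nuclei counts for CC50.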

Series [2] can be described thus: Selectivity ratio of CC50 for cytotoxicity against mouse RAW264.7 cells to EC50 for antibacterial activity against intracellular multidrug-resistant Salmonella typhimurium ATCC14028 infected in mouse RAW264.7 cells. The class given is toxicity, cell-based. To be noted: read-out: Ratio CC50/EC50. In outline:
as §1

Turning to `Clc1ccc2c(c1)C(NCCN1CCOCC1)=Nc1ccccc1O2`, the CC50 in series [1] amounted to 84.7 µM. The EC50 in the series with Salmonella typhimurium came to 32 µM. Moreover, in series [2], the selectivity ratio turned out to be 2.6.
With `Clc1ccc2c(c1)C(NCCCN1CCCCC1)=Nc1ccccc1O2`, in series [1], the CC50 was found to be 19.6 µM. Besides, the EC50 with Salmonella typhimurium was 1.12 µM. For the same compound, the selectivity ratio in series [2] worked out at 17.5.
The corresponding values for `Clc1ccc2c(c1)C(NCCN1CCCC1)=Nc1ccccc1O2` are 26.6 µM, 4.89 µM and 5.4.
On the same counts, the results for `Clc1ccc2c(c1)C(NCCN1CCCCC1)=Nc1ccccc1O2` are 22.2 µM, 4.34 µM and 5.1.
With `O=C(O)c1cn(C2CC2)c2cc(N3CCNCC3)c(F)cc2c1=O` [CIPROFLOXACIN], the EC50 with Salmonella typhimurium was 0.15 µM.
For `Clc1ccc2c(c1)C(NCCc1ccncc1)=Nc1ccccc1O2`, in series [1], the CC50 worked out at 51.1 µM. In the series on Salmonella typhimurium, the EC50 was found to be 18.5 µM. Besides, the selectivity ratio in series [2] came out at 2.8.
On the same counts, the results for `Clc1ccc2c(c1)C(NCc1ccccc1)=Nc1ccccc1O2` are 60.8 µM, 19.7 µM and 3.1.
With `O=C(CNC1=Nc2ccccc2Oc2ccc(Cl)cc21)N1CCCC1`, the CC50 in series [1] was over 90 µM. Further, in the series on Salmonella typhimurium, the EC50 is over 90 µM.
Turning to `CN(C)CCNC1=Nc2ccccc2Oc2ccc(Cl)cc21`, the CC50 in series [1] came to 34.6 µM. In addition, the concentration giving a half-maximal response (EC50) in the series with Salmonella typhimurium stood at 3.65 µM. In series [2], the selectivity ratio worked out at 9.5.
On the same counts, the results for `Clc1ccc2c(c1)C(NCC1CC1)=Nc1ccccc1O2` are 80.3 µM, 44 µM and 1.8.
On the same counts, the results for `CN1CCCC1CCNC1=Nc2ccccc2Oc2ccc(Cl)cc21` (stereo unspecified) are 23 µM, 1.22 µM and 18.9.
As to `CCC(CC)NC1=Nc2ccccc2Oc2ccc(Cl)cc21`, the CC50 in series [1] is 72.8 µM. For the same compound, in the series on Salmonella typhimurium, the EC50 was found to be 28.5 µM. For the same compound, in series [2], the selectivity ratio came to 2.6.
For `CC(C)CCNC1=Nc2ccccc2Oc2ccc(Cl)cc21`, the CC50 in series [1] stood at 70.1 µM. Also, the EC50 in the series with Salmonella typhimurium was determined as 55.1 µM. Further, the selectivity ratio in series [2] came out at 1.3.
